Test results as given in ChEMBL document CHEMBL1153955, “Indolylarylsulfones bearing natural and unnatural amino acids. Discovery of potent inhibitors of HIV-1 non-nucleoside wild type and resistant mutant strains reverse transcriptase and coxsackie B4 virus” (J Med Chem, 2009).
pEC50, pIC50: −log10 of the molar value.

Experiments:
[1] = molecular target: Human immunodeficiency virus type 1 reverse transcriptase (Human immunodeficiency virus 1, UniProt Q72547); test: Inhibition of HIV1 reverse transcriptase p66/p51; settings: read-out: IC50
[2] = molecular target: Human immunodeficiency virus type 1 reverse transcriptase (Human immunodeficiency virus 1, UniProt Q72547, L100I); test: Inhibition of HIV1 reverse transcriptase p66/p51 L100I mutant; settings: read-out: IC50
Summary of the method: (§1)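 Substrate was 0.5 µg poly(rA)/oligo(dT) 10:1 (0.3 µM 3′-OH ends) with 10 µM [³H]dTTP, at 37 °C. Acid-precipitable radioactivity was counted on GF/C filters after TCA washes.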

[3] = Antiproliferative activity against human Molt4/C8 cells after 3 days; format: cell-based; settings: MOLT-4, 72 h
Summary of the method: (§2)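 Cells seeded at 5 × 10⁴ to 7.5 × 10⁴ cells/200 µL with or without serial compound dilutions; incubated at 37 °C for 2 days (L1210) or 3 days (Molt4/C8, CEM). Cell numbers counted with a Coulter counter. CC₅₀ = concentration reducing proliferation by 50% versus untreated controls, read from plots of cell number (% of control) against concentration. Means of at least two independent experiments.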

[4] = system: Human immunodeficiency virus 1; test: Antiviral activity against HIV1 3B in human CEM cells assessed as protection against virus-induced cytopathicity after 4 days; format: functional, organism-based; settings: Human immunodeficiency virus 1, 3B, CCRF-CEM, 96 h
Summary of the method: (§3)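 CEM cells (~3 × 10⁵ cells/mL) infected with ~100 CCID₅₀ per mL of HIV-1 (IIIB) or HIV-2 (ROD), then seeded into wells containing compound dilutions. After 4 days at 37 °C, syncytium (giant cell) formation was examined microscopically. EC₅₀ = concentration protecting CEM cells from HIV cytopathicity by 50%.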

[5] = system: Vesicular stomatitis virus; test: Antiviral activity against VSV in human HeLa cells assessed as protection against virus-induced cytopathicity; format: functional, organism-based
Human alphaherpesvirus 1 [6] = test: Antiviral activity against thymidine kinase deficient and acyclovir resistant HSV1 KOS in human HEL cells assessed as protection against virus-induced cytopathicity; format: functional, organism-based; settings: Human alphaherpesvirus 1, KOS
[7] = molecular target: Human immunodeficiency virus type 1 reverse transcriptase (Human immunodeficiency virus 1, UniProt Q72547, K103N); test: Inhibition of HIV1 reverse transcriptase p66/p51 K103N mutant; settings: read-out: IC50; summary of the method: as §1
Felid alphaherpesvirus 1 = test: Antiviral activity against Feline herpesvirus in feline […] cells assessed as inhibition of virus-induced cytopathicity; format: functional, organism-based
[8] = Cytotoxicity against human HEL cells assessed as drug level causing microscopically detectable alteration of normal cell morphology after 3 days; format: cell-based
Human alphaherpesvirus 1 [9] = test: Antiviral activity against HSV1 KOS in human HEL cells assessed as protection against virus-induced cytopathicity; format: functional, organism-based; settings: Human alphaherpesvirus 1, KOS
Coxsackievirus B4 [10] = test: Antiviral activity against Coxsackievirus B4 in human HeLa cells assessed as protection against virus-induced cytopathicity; format: functional, organism-based; settings: Enterovirus B
Summary of the method: (§4)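 Confluent cell monolayers inoculated with 100 CCID₅₀ virus. After 1-2 h adsorption, residual virus removed and cultures incubated with varying compound concentrations. Cytopathicity scored once it reached completion in untreated infected controls. EC₅₀ = dose reducing virus-induced cytopathogenicity by 50%.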

Influenza A virus H3N2 [11] = test: Antiviral activity against influenza H3N2 virus in MDCK cells assessed as reduction of virus-induced cytopathicity by visual cytopathic effect scoring method; format: functional, organism-based
Sindbis virus = test: Antiviral activity against Sindbis virus in african green monkey Vero cells assessed as protection against virus-induced cytopathicity; format: functional, organism-based; summary of the method: as §4
Punta Toro virus = test: Antiviral activity against Punta Toro virus in african green monkey Vero cells assessed as protection against virus-induced cytopathicity; format: functional, organism-based; summary of the method: as §4
[12] = Cytotoxicity against feline CRFK cells by MTS assay; format: cell-based, Felis catus; settings: cat
Coxsackievirus B4 [13] = test: Antiviral activity against Coxsackievirus B4 in african green monkey Vero cells assessed as protection against virus-induced cytopathicity; format: functional, organism-based; settings: Enterovirus B; summary of the method: as §4
Influenza B virus [14] = test: Antiviral activity against influenza B virus in MDCK cells assessed as reduction of virus-induced cytopathicity by visual cytopathic effect scoring method; format: functional, organism-based
Vaccinia virus = test: Antiviral activity against Vaccinia virus Lederle in human HEL cells assessed as protection against virus-induced cytopathicity; format: functional, organism-based; settings: Orthopoxvirus vaccinia
[15] = system: Human immunodeficiency virus 2; test: Antiviral activity against HIV2 ROD in human CEM cells assessed as protection against virus-induced cytopathicity after 4 days; format: functional, organism-based; settings: Human immunodeficiency virus 2, ROD, CCRF-CEM, 96 h; summary of the method: as §3
[16] = system: Mammalian orthoreovirus 1; test: Antiviral activity against Reovirus 1 in african green monkey Vero cells assessed as protection against virus-induced cytopathicity; format: functional, organism-based; settings: Mammalian orthoreovirus 1, Vero; summary of the method: as §4
Feline coronavirus = test: Antiviral activity against Feline coronavirus in feline […] cells assessed as inhibition of virus-induced cytopathicity; format: functional, organism-based; settings: Alphacoronavirus 1
[17] = molecular target: Human immunodeficiency virus type 1 reverse transcriptase (Human immunodeficiency virus 1, UniProt Q72547, Y181I); test: Inhibition of HIV1 reverse transcriptase p66/p51 Y181I mutant; settings: read-out: IC50; summary of the method: as §1
[18] = system: Vesicular stomatitis virus; test: Antiviral activity against VSV in human HEL cells assessed as protection against virus-induced cytopathicity; format: functional, organism-based
[19] = Cytotoxicity against african green monkey Vero cells assessed as drug level causing microscopically detectable alteration of normal cell morphology after 3 days; format: cell-based; settings: chlorocebus sabaeus
Summary of the method: (§5)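 Serial compound dilutions added to confluent HeLa or Vero monolayers. MCC = minimum concentration causing microscopically detectable alteration of cell morphology after 3 days of incubation.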

CCRF-CEM = test: Antiproliferative activity against human CEM cells after 3 days; format: cell-based; settings: 72 h; summary of the method: as §2
[20] = Cytotoxicity against human HeLa cells assessed as drug level causing microscopically detectable alteration of normal cell morphology after 3 days; format: cell-based; summary of the method: as §5
Influenza A virus H3N2 [21] = test: Antiviral activity against influenza H3N2 virus in MDCK cells assessed as reduction of virus-induced cytopathicity by MTS method; format: functional, organism-based
Influenza A virus [22] = test: Antiviral activity against influenza H1N1 virus in MDCK cells assessed as reduction of virus-induced cytopathicity by MTS method; format: functional, organism-based; settings: Influenza A virus, H1N1, MDCK
[23] = Cytotoxicity against MDCK cells assessed as drug level causing microscopically detectable alteration of normal cell morphology; format: cell-based, Canis lupus familiaris; settings: dog
[24] = system: Respiratory syncytial virus; test: Antiviral activity against RSV Long in human HeLa cells assessed as protection against virus-induced cytopathicity; format: functional, organism-based; summary of the method: as §4
Influenza A virus [25] = test: Antiviral activity against influenza H1N1 virus in MDCK cells assessed as reduction of virus-induced cytopathicity by visual cytopathic effect scoring method; format: functional, organism-based
[26] = Cytotoxicity against MDCK cells by MTS assay; format: cell-based, Canis lupus familiaris; settings: dog
Human alphaherpesvirus 2 = test: Antiviral activity against HSV2 G in human HEL cells assessed as protection against virus-induced cytopathicity; format: functional, organism-based; settings: Human alphaherpesvirus 2, strain G; summary of the method: as §4
Influenza B virus [27] = test: Antiviral activity against influenza B virus in MDCK cells assessed as reduction of virus-induced cytopathicity by MTS method; format: functional, organism-based
L1210 = test: Antiproliferative activity against mouse L1210 cells after 2 days; format: cell-based; settings: L1210, 48 h; summary of the method: as §2
Human respirovirus 3 = test: Antiviral activity against Parainfluenza virus type 3 in african green monkey Vero cells assessed as protection against virus-induced cytopathicity; format: functional, organism-based; settings: Human respirovirus 3, Vero; summary of the method: as §4

SMILES	pIC50 [1]	pIC50 [2]	pIC50 [3]	pEC50 [4]	pEC50 [5]	pEC50 (Human alphaherpesvirus 1 [6])	pIC50 [7]	pEC50 (Felid alphaherpesvirus 1)	MCC at 72 h [8]	pEC50 (Human alphaherpesvirus 1 [9])	pEC50 (Coxsackievirus B4 [10])	pEC50 (Influenza A virus H3N2 [11])	pEC50 (Sindbis virus)	pEC50 (Punta Toro virus)	CC50 [12]	pEC50 (Coxsackievirus B4 [13])	pEC50 (Influenza B virus [14])	pEC50 (Vaccinia virus)	pEC50 [15]	pEC50 [16]	also measured
Cc1cc(C)cc(S(=O)(=O)c2c(C(=O)NCC(N)=O)[nH]c3ccc([N+](=O)[O-])cc23)c1	7.47	6.69	< 3.30	8.62	< 4.00	< 4.70	6.38	< 4.00	100 µM	< 4.70	< 4.00	< 4.70	< 4.00	< 4.00	> 100 µM	< 4.00	< 4.70	< 4.70	< 4.30	< 4.00	pEC50 (Feline coronavirus): < 4.00; pIC50 [17]: 5.54; pEC50 [18]: < 4.70; MCC at 72 h [19]: > 100 µM; pIC50 (CCRF-CEM): ≤ 3.30; MCC at 72 h [20]: > 100 µM; pEC50 (Influenza A virus H3N2 [21]): < 4.70; pEC50 (Influenza A virus [22]): < 4.70; MCC [23]: 100 µM; pEC50 [24]: < 4.00; pEC50 (Influenza A virus [25]): < 4.70; CC50 [26]: > 100 µM; pEC50 (Human alphaherpesvirus 2): < 4.70; pEC50 (Influenza B virus [27]): < 4.70; pIC50 (L1210): < 3.30; pEC50 (Human respirovirus 3): < 4.00
Cc1cc(C)cc(S(=O)(=O)c2c(C(N)=O)[nH]c3ccc(Cl)cc23)c1	9.52	7.22	4.70	8.96	< 4.00	< 4.00	8.52	< 4.00	> 100 µM	< 4.00	< 4.00	< 4.00	< 4.00	< 4.00	> 100 µM	< 4.00	< 4.00	< 4.00	< 5.70	< 4.00	pEC50 (Feline coronavirus): < 4.00; pIC50 [17]: 6.85; pEC50 [18]: < 4.00; MCC at 72 h [19]: > 100 µM; pIC50 (CCRF-CEM): 3.52; MCC at 72 h [20]: > 100 µM; pEC50 (Influenza A virus H3N2 [21]): < 4.00; pEC50 (Influenza A virus [22]): < 4.00; MCC [23]: > 100 µM; pEC50 [24]: < 4.00; pEC50 (Influenza A virus [25]): < 4.00; CC50 [26]: > 100 µM; pEC50 (Human alphaherpesvirus 2): < 4.00; pEC50 (Influenza B virus [27]): < 4.00; pIC50 (L1210): ≤ 3.30; pEC50 (Human respirovirus 3): < 4.00
Cc1cc(C)cc(S(=O)(=O)c2c(C(=O)NC(C)CC(N)=O)[nH]c3ccc(Cl)c(F)c23)c1 (centres undefined)	6.44	6.41	4.60	8.34	< 4.70	< 4.70	5.47	< 4.70	100 µM	< 4.70	5.05	< 5.40	< 4.70	< 4.70	42.6 µM	< 4.70	< 5.40	< 4.70	< 5.00	< 4.70	pEC50 (Feline coronavirus): < 4.70; pIC50 [17]: < 4.40; pEC50 [18]: < 4.70; MCC at 72 h [19]: 100 µM; pIC50 (CCRF-CEM): 4.57; MCC at 72 h [20]: 100 µM; pEC50 (Influenza A virus H3N2 [21]): < 5.40; pEC50 (Influenza A virus [22]): < 5.40; MCC [23]: 20 µM; pEC50 [24]: 4.70; pEC50 (Influenza A virus [25]): < 5.40; CC50 [26]: 6.2 µM; pEC50 (Human alphaherpesvirus 2): < 4.70; pEC50 (Influenza B virus [27]): < 5.40; pIC50 (L1210): 4.38; pEC50 (Human respirovirus 3): < 4.70
Cc1cc(C)cc(S(=O)(=O)c2c(C(=O)NCCC(N)=O)[nH]c3ccc([N+](=O)[O-])cc23)c1	7.57	6.69	< 3.30	8.80	< 4.00	< 4.70	6.32	< 4.00	≥ 20 µM	< 4.70	< 4.00	< 4.70	< 4.00	< 4.00	> 100 µM	< 4.00	< 4.70	< 4.70	< 5.00	< 4.00	pEC50 (Feline coronavirus): < 4.00; pIC50 [17]: 5.26; pEC50 [18]: < 4.70; MCC at 72 h [19]: > 100 µM; pIC50 (CCRF-CEM): ≤ 3.30; MCC at 72 h [20]: > 100 µM; pEC50 (Influenza A virus H3N2 [21]): < 4.70; pEC50 (Influenza A virus [22]): < 4.70; MCC [23]: 100 µM; pEC50 [24]: < 4.00; pEC50 (Influenza A virus [25]): < 4.70; CC50 [26]: > 100 µM; pEC50 (Human alphaherpesvirus 2): < 4.70; pEC50 (Influenza B virus [27]): < 4.70; pIC50 (L1210): < 3.30; pEC50 (Human respirovirus 3): < 4.00
